Measurements as given in ChEMBL document CHEMBL4118256, “Second Generation of Mannich Base-Type Derivatives with in Vivo Activity against Trypanosoma cruzi” (J Med Chem, 2018).
Calls of active or inactive are those of the source. The rule behind the calls is not given here.

Key:
Trypanosoma cruzi [1] = assay: (§1) Antitrypanosomal activity against Trypanosoma cruzi MHOM/Pe/2011/Arequipa DTU 5 trypamastigotes infected in Balb/c mouse assessed as reduction in parasitaemia reactivation at 100 mg/kg, po pretreated once daily for 5 consecutive days starting from day 75 post infection followed by cyclophosphamide-induced immunosuppression on day 100 post infection every 4 days for a maximum of 3 doses measured up to 1 week post immunosuppression by Neubauer chamber method; format: functional, organism-based
Mus musculus [2] = assay: (§2) Nephrotoxicity in Balb/c mouse infected with Trypanosoma cruzi MHOM/Pe/2011/Arequipa DTU 5 trypamastigotes assessed as decrease in urea level in serum at 100 mg/kg, po once daily for 5 consecutive days starting from day 10 post infection measured on day 16 post infection by biochemical analysis relative to control; format: toxicity, organism-based; design: scale not given: the % may be the effect or the level left; conditions: in vivo
Mus musculus [3] = assay: as §2, with “change” for “decrease”, “127” for “16”; format: toxicity, organism-based; conditions: in vivo
Mus musculus [4] = assay: as §2, with “day 75” for “day 10”, “day 81” for “day 16”; format: toxicity, organism-based; design: scale not given: the % may be the effect or the level left; conditions: in vivo
Mus musculus [5] = assay: as §2, with “day 75” for “day 10”, “day 127” for “day 16”; format: toxicity, organism-based; design: scale not given: the % may be the effect or the level left; conditions: in vivo
Mus musculus [6] = assay: as §2, with “uric acid” for “urea”; format: toxicity, organism-based; design: scale not given: the % may be the effect or the level left; conditions: in vivo
Mus musculus [7] = assay: as §2, with “change” for “decrease”, “uric acid” for “urea”, “127” for “16”; format: toxicity, organism-based; conditions: in vivo
Mus musculus [8] = assay: as §2, with “in uric acid” for “in urea”, “day 75” for “day 10”, “day 81” for “day 16”; format: toxicity, organism-based; design: scale not given: the % may be the effect or the level left; conditions: in vivo
Mus musculus [9] = assay: as §2, with “Cardiotoxicity” for “Nephrotoxicity”, “change” for “decrease”, “ratio of creatine kinase” for “urea level”, “muscle to brain” for “serum”; format: toxicity, organism-based; conditions: in vivo
Mus musculus [10] = assay: as §2, with “Cardiotoxicity” for “Nephrotoxicity”, “change” for “decrease in urea level”, “serum LDH level” for “serum”; format: toxicity, organism-based; conditions: in vivo
Mus musculus [11] = assay: as §2, with “Hepatotoxicity” for “Nephrotoxicity”, “increase” for “decrease”, “ratio of serum ALT to GPT” for “urea”, “level” for “level in serum”, “127” for “16”; format: toxicity, organism-based; conditions: in vivo
Mus musculus [12] = assay: (§3) Hepatotoxicity in Balb/c mouse infected with Trypanosoma cruzi MHOM/Pe/2011/Arequipa DTU 5 trypamastigotes assessed as increase in alkaline phosphatase level at […], po once daily for 5 consecutive days starting from day 75 post infection measured on day 81 post infection by biochemical analysis relative to control; format: toxicity, organism-based; conditions: in vivo
Trypanosoma cruzi [13] = assay: Antitrypanosomal activity against Trypanosoma cruzi MHOM/Pe/2011/Arequipa DTU 5 epimastigotes assessed as effect on parasite glycolytic pathway by measuring acetate excretion at IC25 after 72 hrs by 1H NMR method; format: functional, organism-based
How it was run: (§4)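 Arequipa epimastigotes exposed at IC25 for 72 h alongside an untreated control. Excreted catabolites were analysed by 1H NMR, and each peak is reported as % variation versus the control. Three separate determinations.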

Trypanosoma cruzi [14] = assay: Antitrypanosomal activity against Trypanosoma cruzi MHOM/Pe/2011/Arequipa DTU 5 epimastigotes assessed as effect on parasite glycolytic pathway by measuring L-alanine excretion at IC25 after 72 hrs by 1H NMR method; format: functional, organism-based; how it was run: as §4
Trypanosoma cruzi [15] = assay: Antitrypanosomal activity against Trypanosoma cruzi MHOM/Pe/2011/Arequipa DTU 5 epimastigotes assessed as effect on parasite glycolytic pathway by measuring D-lactate excretion at IC25 after 72 hrs by 1H NMR method; format: functional, organism-based; how it was run: as §4
Trypanosoma cruzi [16] = assay: Antitrypanosomal activity against Trypanosoma cruzi MHOM/Pe/2011/Arequipa DTU 5 epimastigotes assessed as effect on parasite glycolytic pathway by measuring ethanol excretion at IC25 after 72 hrs by 1H NMR method; format: functional, organism-based; how it was run: as §4
Trypanosoma cruzi [17] = assay: as §1, with “reactivation in heart tissue” for “reactivation”, “at 20” for “at 100”, “day 10” for “day 75”, “measured on day 127” for “measured up to 1 week”, “post infection” for “post immunosuppression”, “by PCR” for “by Neubauer chamber”; format: functional; design: scale not given: the % may be the effect or the level left
How it was run: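 Necropsy on day 127 pi after oral treatment and cyclophosphamide immunosuppression. Tissue DNA was amplified by PCR targeting the ~300 bp T. cruzi SOD gene, 200 nM each primer, 30 cycles with 55.5 °C annealing. Products run on 2 % agarose; positive organs counted out of six mice.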

Mus musculus [18] = assay: as §2, with “Hepatotoxicity” for “Nephrotoxicity”, “change” for “decrease”, “ratio of serum ALT to GPT” for “urea”, “level” for “level in serum”, “20” for “100”, “127” for “16”; format: toxicity, organism-based; conditions: in vivo
How it was run: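 Serum clinical chemistry in Arequipa-infected female BALB/c mice. Oral 20 mg·kg-1 per day for 5 days, started day 10 or day 75 pi. Samples taken at day 16 pi or day 81 pi, and on necropsy day. Markers: CK-MB and LDH (U/L), AST, ALT and alkaline phosphatase (U/L), total bilirubin. Results scored relative to infected untreated controls; uninfected reference n = 15.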

Mus musculus [19] = assay: as §2, with “as change” for “as decrease”, “in uric acid” for “in urea”, “day 75” for “day 10”, “day 127” for “day 16”; format: toxicity, organism-based; conditions: in vivo
Mus musculus [20] = assay: as §2, with “Hepatotoxicity” for “Nephrotoxicity”, “ratio of serum AST to GOT” for “urea”, “level” for “level in serum”; format: toxicity, organism-based; design: scale not given: the % may be the effect or the level left; conditions: in vivo
Mus musculus [21] = assay: as §2, with “Hepatotoxicity” for “Nephrotoxicity”, “ratio of serum AST to GOT” for “urea”, “level” for “level in serum”, “127” for “16”; format: toxicity, organism-based; design: scale not given: the % may be the effect or the level left; conditions: in vivo
Mus musculus [22] = assay: as §3, with “decrease” for “increase”, “ratio of serum AST to GOT” for “alkaline phosphatase”; format: toxicity, organism-based; design: scale not given: the % may be the effect or the level left; conditions: in vivo
Mus musculus [23] = assay: as §2, with “Hepatotoxicity in” for “Nephrotoxicity in”, “in ratio of serum AST to GOT” for “in urea”, “level” for “level in serum”, “day 75” for “day 10”, “day 127” for “day 16”; format: toxicity, organism-based; design: scale not given: the % may be the effect or the level left; conditions: in vivo
Mus musculus [24] = assay: as §2, with “Hepatotoxicity” for “Nephrotoxicity”, “ratio of serum ALT to GPT” for “urea”, “level” for “level in serum”; format: toxicity, organism-based; design: scale not given: the % may be the effect or the level left; conditions: in vivo
Mus musculus [25] = assay: as §3, with “decrease” for “increase”, “ratio of serum ALT to GPT” for “alkaline phosphatase”; format: toxicity, organism-based; design: scale not given: the % may be the effect or the level left; conditions: in vivo
Mus musculus [26] = assay: as §2, with “Hepatotoxicity in” for “Nephrotoxicity in”, “in ratio of serum ALT to GPT” for “in urea”, “level” for “level in serum”, “day 75” for “day 10”, “day 127” for “day 16”; format: toxicity, organism-based; design: scale not given: the % may be the effect or the level left; conditions: in vivo
Mus musculus [27] = assay: as §2, with “Hepatotoxicity” for “Nephrotoxicity”, “total bilirubin” for “urea”, “level” for “level in serum”; format: toxicity, organism-based; design: scale not given: the % may be the effect or the level left; conditions: in vivo
Mus musculus [28] = assay: as §3, with “decrease” for “increase”, “total bilirubin” for “alkaline phosphatase”; format: toxicity, organism-based; design: scale not given: the % may be the effect or the level left; conditions: in vivo
Mus musculus [29] = assay: as §2, with “Hepatotoxicity” for “Nephrotoxicity”, “alkaline phosphatase” for “urea”, “level” for “level in serum”; format: toxicity, organism-based; design: scale not given: the % may be the effect or the level left; conditions: in vivo

Row | SMILES | Activity (Trypanosoma cruzi [1]) | Activity (Mus musculus [2]) | Activity (Mus musculus [3]) [%] | Activity (Mus musculus [4]) | Activity (Mus musculus [6]) | Activity (Mus musculus [7]) [%] | Activity (Mus musculus [8]) | Activity (Mus musculus [9]) [%] | Activity (Mus musculus [10]) [%] | Activity (Trypanosoma cruzi [13]) | Activity (Trypanosoma cruzi [14]) | Activity (Trypanosoma cruzi [15]) | Activity (Trypanosoma cruzi [16]) | Activity (Mus musculus [19]) [%] | Activity (Mus musculus [20]) | Activity (Mus musculus [21]) | Activity (Mus musculus [22]) | Activity (Mus musculus [23]) | Activity (Mus musculus [24]) | Activity (Mus musculus [25]) | further results
1 | COc1ccc(C(=O)CCN2CCN(c3ccc([N+](=O)[O-])cc3)CC2)cc1 | Active | <= 20% | < 10 | <= 10% | <= 20% | < 10 | <= 30% | < 10 | < 10 | inactive | inactive | inactive | inactive |  |  |  |  |  |  |  | Activity (Mus musculus [5]): <= 10%; Activity (Mus musculus [11]): <= 30%; Activity (Mus musculus [12]): <= 10%
2 | O=C(Cn1ccnc1[N+](=O)[O-])NCc1ccccc1 [BENZNIDAZOLE] |  |  |  |  |  |  |  |  |  |  |  |  |  |  |  |  |  |  |  |  | Activity (Trypanosoma cruzi [17]): 33%; Activity (Mus musculus [18]): < 10%
3 | COc1ccc(C(=O)CCN2CCN(c3ccc(F)cc3)CC2)cc1 | Active |  |  |  |  |  |  | < 10 | < 10 |  |  |  |  | < 10 | <= 30% | <= 10% | <= 10% | <= 20% | <= 30% | <= 30% | Activity (Mus musculus [26]): <= 10%; Activity (Mus musculus [27]): <= 10%; Activity (Mus musculus [28]): <= 10%; Activity (Mus musculus [29]): <= 20%
4 | COc1ccc(C(=O)CCN2CCN(c3ccc(Cl)cc3)CC2)cc1 |  | <= 30% | < 10 | <= 30% | <= 30% | < 10 | <= 30% |  |  | inactive | inactive | inactive | inactive | < 10 | <= 20% | <= 10% | <= 20% | <= 20% | <= 20% | <= 30% | Activity (Mus musculus [26]): <= 10%; Activity (Mus musculus [27]): <= 10%; Activity (Mus musculus [28]): <= 20%; Activity (Mus musculus [29]): <= 10%
